One may read the MIC as the lowest concentration found to suppress growth. As usually defined, the CC50 is the concentration that lowers cell viability or growth by half.

Values after ≈ are worked out from the molar mass of the structure shown. Active and inactive are the calls of the source. No cut-off for these calls is given here. Some results are limits rather than exact numbers.

In series [1] the test system is Staphylococcus aureus. Description: Antibacterial activity against methicillin/ceftriaxone/meropenem-resistant Staphylococcus aureus NRS10192 clinical isolate assessed as bacterial growth inhibition incubated for 16 to 18 hrs by CLSI based antibiotic susceptibility testing method. Format: functional. The settings on record: time 16-18 hrs. A digest of the protocol:
(§1)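 Broth microdilution in cation-adjusted Mueller-Hinton broth. Compounds were tested at […], with levofloxacin as reference and medium-only controls. Plates were incubated at 37 °C for 16-18 h. MIC was the lowest concentration with no visible growth; three independent determinations, each in duplicate.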

Series [2] can be described thus: Selectivity index, ratio of CC50 for African green monkey Vero cells to MIC for Staphylococcus aureus ATCC 29213. It counts as toxicity, cell-based. The note with it: read-out: Selectivity Index.
The test system of series [3] is Staphylococcus aureus. Nature of the series: Antibacterial activity against methicillin/ceftriaxone/meropenem/gentamycin/linezolid-resistant Staphylococcus aureus NRS10100 clinical isolate assessed as bacterial growth inhibition incubated for 16 to 18 hrs by CLSI based antibiotic susceptibility testing method. Format: functional. The settings on record: time 16-18 hrs. The method, boiled down: as §1

Series [4] relates to Staphylococcus aureus. Description: Antibacterial activity against methicillin/ceftriaxone/meropenem-resistant Staphylococcus aureus NRS10129 clinical isolate assessed as bacterial growth inhibition incubated for 16 to 18 hrs by CLSI based antibiotic susceptibility testing method. The note with it: time 16-18 hrs. It counts as functional. The method, boiled down: as §1
The test system of series [5] is Staphylococcus aureus. Nature of the series: Antibacterial activity against methicillin/ceftriaxone/meropenem/gentamycin/linezolid-resistant Staphylococcus aureus NRS10119 clinical isolate assessed as bacterial growth inhibition incubated for 16 to 18 hrs by CLSI based antibiotic susceptibility testing method. Format: functional. The note with it: time 16-18 hrs. A digest of the protocol: as §1

The subject of series [6] is Staphylococcus aureus. Description: Antibacterial activity against methicillin/ceftriaxone/meropenem/vancomycin/teicoplanin-resistant Staphylococcus aureus VRS4 clinical isolate assessed as bacterial growth inhibition incubated for 16 to 18 hrs by CLSI based antibiotic susceptibility testing method. Format: functional. The settings on record: time 16-18 hrs. A digest of the protocol: as §1

Series [7] deals with Mycobacterium tuberculosis. Description: Antimycobacterial activity against Mycobacterium tuberculosis H37Rv ATCC 27294 assessed as bacterial growth inhibition incubated for 7 days by resazurin dye based broth microdilution method. Format: functional. The settings on record: H37Rv ATCC 27294, 168 h, time 7 day. The method, boiled down:
(§2)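 Broth microdilution in Middlebrook 7H9 with 10% ADC-Tween-80 (0.2% glycerol, 0.05% Tween-80), inoculum ~10⁶ cfu/mL. Compounds came from 10 mg/mL DMSO stocks and were tested as two-fold serial dilutions at 37 °C, 7 days for M. tuberculosis H37Rv and 72 h for NTM. Growth was read visually with PrestoBlue resazurin dye; MIC was the lowest concentration preventing growth. Triplicate determinations, each in duplicate.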

A further series relates to Acinetobacter baumannii. Nature of the series: Antibacterial activity against Acinetobacter baumannii BAA 1605 assessed as bacterial growth inhibition incubated for 16 to 18 hrs by CLSI based antibiotic susceptibility testing method. It counts as functional, organism-based. The settings on record: time 16-18 hrs. A digest of the protocol:
as §1

For series [8], the system named is Mycobacteroides abscessus. Nature of the series: Antimycobacterial activity against Mycobacterium abscessus ATCC 19977 assessed as bacterial growth inhibition incubated for 72 hrs by resazurin dye based broth microdilution method. It counts as functional, organism-based. The method, boiled down: as §2
A general note: The colour change of resazurin is a common sign of viable cells or microbes.

Series [9] concerns Staphylococcus aureus. Description: Antibacterial activity against methicillin/ceftriaxone/meropenem/gentamycin/vancomycin/teicoplanin-resistant Staphylococcus aureus VRS1 clinical isolate assessed as bacterial growth inhibition incubated for 16 to 18 hrs by CLSI based antibiotic susceptibility testing method. It counts as functional. The note with it: time 16-18 hrs. The method, boiled down:
as §1

Series [10] can be described thus: Cytotoxicity against African green monkey Vero cells by MTT assay. It counts as toxicity, cell-based. The note with it: chlorocebus sabaeus. The method, boiled down: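 Vero cells were seeded at ~10³ per well at 37 °C, 5% CO2. After 24 h, compounds were added at 5-100 mg/L for 72 h. […] was added for 4 h, formazan was dissolved in DMSO and read at 540 nm. CC50 was taken as the lowest concentration reducing viability by 50%; doxorubicin was the positive control; triplicate.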
(Tetrazolium assays rely on reduction of a dye to a coloured formazan, in cell work by metabolically active cells.)

The subject of series [11] is Staphylococcus aureus. Nature of the series: Antibacterial activity against Staphylococcus aureus ATCC 29213 assessed as bacterial growth inhibition incubated for 16 to 18 hrs by CLSI based antibiotic susceptibility testing method. The note with it: time 16-18 hrs. It counts as functional. The method, boiled down:
as §1

The next series relates to Pseudomonas aeruginosa. Description: Antibacterial activity against Pseudomonas aeruginosa ATCC 27853 assessed as bacterial growth inhibition incubated for 16 to 18 hrs by CLSI based antibiotic susceptibility testing method. It counts as functional, organism-based. The settings on record: time 16-18 hrs. A digest of the protocol: as §1
Series [12] has as its system Staphylococcus aureus. Description: Bactericidal activity against Staphylococcus aureus ATCC 29213 assessed as reduction in remnant bacterial cells measured for 24 hrs by time-kill assay. Format: functional, organism-based. A digest of the protocol: (§3)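 Time-kill assay: S. aureus ATCC 29213 at ~10⁶ cfu/mL in MHB, exposed to 1X and 10X MIC at 37 °C, in triplicate. Samples taken at 0, 1, 6 and 24 h were serially diluted in PBS and plated on TSA for 18-20 h at 37 °C. Surviving cfu/mL were counted against untreated controls.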

The next series concerns Escherichia coli. Nature of the series: Antibacterial activity against Escherichia coli ATCC 25922 assessed as bacterial growth inhibition incubated for 16 to 18 hrs by CLSI based antibiotic susceptibility testing method. Format: functional, organism-based. The note with it: time 16-18 hrs. The method, boiled down: as §1
In series [13] the test system is Staphylococcus aureus. Description: Antibacterial activity against methicillin/ceftriaxone/meropenem-resistant Staphylococcus aureus NRS10193 clinical isolate assessed as bacterial growth inhibition incubated for 16 to 18 hrs by CLSI based antibiotic susceptibility testing method. Format: functional. The settings on record: time 16-18 hrs. A digest of the protocol: as §1

For series [14], the system named is Staphylococcus aureus. Description: Antibacterial activity against methicillin/ceftriaxone/meropenem/vancomycin/teicoplanin-resistant Staphylococcus aureus VRS12 clinical isolate assessed as bacterial growth inhibition incubated for 16 to 18 hrs by CLSI based antibiotic susceptibility testing method. Format: functional. The note with it: time 16-18 hrs. A digest of the protocol: as §1

The subject of series [15] is Staphylococcus aureus. Description: Antibacterial activity against methicillin/ceftriaxone-resistant Staphylococcus aureus NRS10194 clinical isolate assessed as bacterial growth inhibition incubated for 16 to 18 hrs by CLSI based antibiotic susceptibility testing method. It counts as functional. The note with it: time 16-18 hrs. A digest of the protocol: as §1
The subject of series [16] is Staphylococcus aureus. Description: Antibacterial activity against methicillin/ceftriaxone/meropenem-resistant Staphylococcus aureus NRS10186 clinical isolate assessed as bacterial growth inhibition incubated for 16 to 18 hrs by CLSI based antibiotic susceptibility testing method. Format: functional. The settings on record: time 16-18 hrs. A digest of the protocol:
as §1

The subject of another series is Mycobacteroides chelonae. Nature of the series: Antimycobacterial activity against Mycobacteroides chelonae ATCC 35752 assessed as bacterial growth inhibition incubated for 72 hrs by resazurin dye based broth microdilution method. It counts as functional, organism-based. The method, boiled down:
as §2

Series [17] relates to Staphylococcus aureus. Description: Antibacterial activity against methicillin/ceftriaxone/meropenem-resistant Staphylococcus aureus NRS10191 clinical isolate assessed as bacterial growth inhibition incubated for 16 to 18 hrs by CLSI based antibiotic susceptibility testing method. Format: functional. The note with it: time 16-18 hrs. A digest of the protocol:
as §1

For series [18], the system named is Mycolicibacterium fortuitum. Nature of the series: Antimycobacterial activity against Mycobacterium fortuitum ATCC 6841 assessed as bacterial growth inhibition incubated for 72 hrs by resazurin dye based broth microdilution method. Format: functional, organism-based. A digest of the protocol:
as §2

Another series deals with Klebsiella pneumoniae. Nature of the series: Antibacterial activity against Klebsiella pneumoniae BAA 1705 assessed as bacterial growth inhibition incubated for 16 to 18 hrs by CLSI based antibiotic susceptibility testing method. It counts as functional, organism-based. The settings on record: time 16-18 hrs. The method, boiled down: as §1
Series [19] relates to Staphylococcus aureus. Nature of the series: Antibacterial activity against methicillin-sensitive Staphylococcus aureus ATCC 29213 clinical isolate assessed as bacterial growth inhibition incubated for 16 to 18 hrs by CLSI based antibiotic susceptibility testing method. It counts as functional. The note with it: time 16-18 hrs. The method, boiled down: as §1
Series [20] concerns Staphylococcus aureus. Nature of the series: Antibacterial activity against methicillin/ceftriaxone/meropenem-resistant Staphylococcus aureus NRS10198 clinical isolate assessed as bacterial growth inhibition incubated for 16 to 18 hrs by CLSI based antibiotic susceptibility testing method. Format: functional. The note with it: time 16-18 hrs. The method, boiled down:
as §1

The subject of series [21] is Staphylococcus aureus. Description: Bactericidal activity against Staphylococcus aureus ATCC 29213 assessed as reduction in remnant bacterial cells at 10 times MIC measured for 24 hrs by time-kill assay. Format: functional. The method, boiled down:
as §3

In series [22] the test system is Staphylococcus aureus. Description: Antimicrobial activity against Staphylococcus aureus assessed as microbial growth inhibition. Format: functional.

Regarding `O=C(CN1C(=O)c2cccc3cccc(c23)C1=O)N1CCC(NC(=S)NC2CCCC2)CC1`, the MIC in the series with Staphylococcus aureus [1] was 0.06 µg/mL (≈ 0.129 µM); in the series with Staphylococcus aureus [3], 0.06 µg/mL (≈ 0.129 µM); in the series on Staphylococcus aureus [4], 0.06 µg/mL (≈ 0.129 µM); in the series on Staphylococcus aureus [5], 0.06 µg/mL (≈ 0.129 µM); in the series on Staphylococcus aureus [6] it was 0.06 µg/mL (≈ 0.129 µM); in series [7], greater than 64 µg/mL. Besides, the MIC in the series on Staphylococcus aureus [9] was 0.06 µg/mL (≈ 0.129 µM); in the series with Staphylococcus aureus [11] it was 0.031 µg/mL (≈ 0.0667 µM); with Staphylococcus aureus [13], 0.06 µg/mL (≈ 0.129 µM); in the series with Staphylococcus aureus [14] it was 0.06 µg/mL (≈ 0.129 µM); in the series on Staphylococcus aureus [15] it was 0.06 µg/mL (≈ 0.129 µM); in the series with Staphylococcus aureus [16], 0.06 µg/mL (≈ 0.129 µM). For the same compound, the MIC in the series with Staphylococcus aureus [17], in the series on Staphylococcus aureus [19] and in the series with Staphylococcus aureus [20] was 0.06 µg/mL (≈ 0.129 µM) throughout. Moreover, in series [2], the selectivity ratio was greater than 3200. In addition, the “growth inhibition (GI)” value (in the series on Acinetobacter baumannii; in series [8]; in the series with Pseudomonas aeruginosa; in the series with Escherichia coli; in the series on Mycobacteroides chelonae; in series [18]) was “inactive” in each case. Further, the “growth inhibition (GI)” value in the series on Klebsiella pneumoniae is “inactive”. The CC50 in series [10] was greater than 100 µg/mL. For the same compound, the results for the Activity result in the series on Staphylococcus aureus [12] and in the series on Staphylococcus aureus [21] were “Dose-Dependent Effect” and roughly 5 log10CFU/ml, respectively.
With `O=C1c2cccc3cccc(c23)C(=O)N1CCN1CCN(C(=S)NC2CCCCCC2)CC1`, the MIC with Staphylococcus aureus [1] was 0.5 µg/mL (≈ 1.08 µM); in the series with Staphylococcus aureus [3] it was 0.5 µg/mL (≈ 1.08 µM); in the series on Staphylococcus aureus [4], 0.5 µg/mL (≈ 1.08 µM); with Staphylococcus aureus [5], 1 µg/mL (≈ 2.15 µM); with Staphylococcus aureus [6] it was 0.5 µg/mL (≈ 1.08 µM); in series [7] it was greater than 64 µg/mL. Also, the MIC in the series with Staphylococcus aureus [9] came to 1 µg/mL (≈ 2.15 µM); in the series on Staphylococcus aureus [11], 0.25 µg/mL (≈ 0.538 µM); in the series with Staphylococcus aureus [13], 1 µg/mL (≈ 2.15 µM); in the series on Staphylococcus aureus [14] it was 1 µg/mL (≈ 2.15 µM); with Staphylococcus aureus [15], 0.5 µg/mL (≈ 1.08 µM); with Staphylococcus aureus [16], 1 µg/mL (≈ 2.15 µM). Moreover, the figures for the MIC with Staphylococcus aureus [17], in the series on Staphylococcus aureus [19] and in the series on Staphylococcus aureus [20] were 1 µg/mL (≈ 2.15 µM), 0.5 µg/mL (≈ 1.08 µM) and 1 µg/mL (≈ 2.15 µM), respectively. In addition, in [2], the selectivity ratio is greater than 80. For the same compound, the “growth inhibition (GI)” value (in the series on Acinetobacter baumannii; in [8]; in the series on Pseudomonas aeruginosa; in the series on Escherichia coli; in the series with Mycobacteroides chelonae; in [18]) was “inactive” throughout. Moreover, the “growth inhibition (GI)” value in the series with Klebsiella pneumoniae is “inactive”. The CC50 in series [10] is greater than 20 µg/mL. The Activity entry is “Dose-Dependent Effect” in the series on Staphylococcus aureus [12] and roughly 5 log10CFU/ml in the series with Staphylococcus aureus [21].
For the compound `COc1ccc(-c2csc(NC(=S)N[C@@H]3O[C@H](COC(C)=O)[C@@H](OC(C)=O)[C@H](OC(C)=O)[C@H]3OC(C)=O)n2)cc1[N+](=O)[O-]`, the minimal inhibitory concentration (MIC) with Staphylococcus aureus [22] is 0.78 µg/mL (≈ 1.22 µM).
The same measure, in the same setting: the result for `CCCCCc1nnc(NC(=S)NS(=O)(=O)c2ccc(C)cc2)s1` reads 0.78 µg/mL (≈ 2.03 µM).

Source of the values: ChEMBL document CHEMBL5385966, “Synthesis and biological evaluation of new naphthalimide-thiourea derivatives as potent antimicrobial agents active against multidrug-resistant Staphylococcus aureus and Mycobacterium tuberculosis” (RSC Med Chem, 2024).
